# Assay results reported in ChEMBL document CHEMBL4152188, “Design, synthesis and biological evaluation of C(4) substituted monobactams as antibacterial agents against multidrug-resistant Gram-negative bacteria” (Eur J Med Chem, 2018).
# Columns and labels:
# Type in all cases: functional
# Klebsiella pneumoniae [1] = test: Selectivity index, ratio of MIC for against KPC-2 producing Klebsiella pneumoniae isolate 209735 to MIC for against KPC-2 producing Klebsiella pneumoniae isolate 209735 in presence of BPL
# Klebsiella pneumoniae [2] = test: Antibacterial activity against KPC-2 producing Klebsiella pneumoniae isolate 212229 after 18 hrs by CLSI broth microdilution method; conditions: isolate 212229, 18 h
# Escherichia coli [3] = test: Antibacterial activity against extended-spectrum beta-lactamase producing Escherichia coli isolate 208687 after 18 hrs by CLSI broth microdilution method; conditions: isolate 208687, 18 h
# Escherichia coli [4] = test: Antibacterial activity against Escherichia coli isolate 210737 after 18 hrs in presence of BPL by CLSI broth microdilution method; conditions: isolate 210737, 18 h
# Outline: (§1)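 CLSI broth microdilution against clinical isolates (ESBL E. coli, KPC-2 MDR K. pneumoniae, IMP-4 MDR P. aeruginosa; five per species). Iron limitation: Mueller-Hinton broth supplemented with 16 mg/liter 2,2'-bipyridyl to complex iron and induce iron uptake systems. Read-out: MIC.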
# Escherichia coli [5] = test: Antibacterial activity against extended-spectrum beta-lactamase producing Escherichia coli isolate 212648 after 18 hrs by CLSI broth microdilution method; conditions: isolate 212648, 18 h
# Klebsiella pneumoniae [6] = test: Antibacterial activity against KPC-2 producing Klebsiella pneumoniae isolate 212232 after 18 hrs in presence of BPL by CLSI broth microdilution method; conditions: isolate 212232, 18 h; outline: as §1
# Pseudomonas aeruginosa [7] = test: Antibacterial activity against IMP-4 producing Pseudomonas aeruginosa isolate 209471 after 18 hrs in presence of BPL by CLSI broth microdilution method; conditions: isolate 209471, 18 h; outline: as §1
# Klebsiella pneumoniae [8] = test: Antibacterial activity against KPC-2 producing Klebsiella pneumoniae isolate 212423 after 18 hrs by CLSI broth microdilution method; conditions: isolate 212423, 18 h
# Klebsiella pneumoniae [9] = test: Antibacterial activity against KPC-2 producing Klebsiella pneumoniae isolate 212229 after 18 hrs in presence of BPL by CLSI broth microdilution method; conditions: isolate 212229, 18 h; outline: as §1
# Escherichia coli [10] = test: Selectivity index, ratio of MIC for against extended-spectrum beta-lactamase producing Escherichia coli isolate 209285 to MIC for extended-spectrum beta-lactamase producing Escherichia coli isolate 209285 in presence of BPL
# Klebsiella pneumoniae [11] = test: Selectivity index, ratio of MIC for against KPC-2 producing Klebsiella pneumoniae isolate 209632 to MIC for against KPC-2 producing Klebsiella pneumoniae isolate 209632 in presence of BPL
# Klebsiella pneumoniae [12] = test: Selectivity index, ratio of MIC for against KPC-2 producing Klebsiella pneumoniae isolate 212229 to MIC for against KPC-2 producing Klebsiella pneumoniae isolate 212229 in presence of BPL
# Escherichia coli [13] = test: Antibacterial activity against extended-spectrum beta-lactamase producing Escherichia coli isolate 209285 after 18 hrs in presence of BPL by CLSI broth microdilution method; conditions: isolate 209285, 18 h; outline: as §1
# Pseudomonas aeruginosa [14] = test: Antibacterial activity against IMP-4 producing Pseudomonas aeruginosa isolate 208247 after 18 hrs in presence of BPL by CLSI broth microdilution method; conditions: isolate 208247, 18 h; outline: as §1
# Pseudomonas aeruginosa [15] = test: Selectivity index, ratio of MIC for against IMP-4 producing Pseudomonas aeruginosa isolate 212886 to MIC for against IMP-4 producing Pseudomonas aeruginosa isolate 212886 in presence of BPL
# Pseudomonas aeruginosa [16] = test: Selectivity index, ratio of MIC for against IMP-4 producing Pseudomonas aeruginosa isolate 209321 to MIC for against IMP-4 producing Pseudomonas aeruginosa isolate 209321 in presence of BPL
# Escherichia coli [17] = test: Selectivity index, ratio of MIC for against extended-spectrum beta-lactamase producing Escherichia coli isolate 208687 to MIC for extended-spectrum beta-lactamase producing Escherichia coli isolate 208687 in presence of BPL
# Klebsiella pneumoniae [18] = test: Antibacterial activity against KPC-2 producing Klebsiella pneumoniae isolate 212232 after 18 hrs by CLSI broth microdilution method; conditions: isolate 212232, 18 h
# Pseudomonas aeruginosa [19] = test: Antibacterial activity against IMP-4 producing Pseudomonas aeruginosa isolate 209321 after 18 hrs in presence of BPL by CLSI broth microdilution method; conditions: isolate 209321, 18 h; outline: as §1
# Escherichia coli [20] = test: Selectivity index, ratio of MIC for against extended-spectrum beta-lactamase producing Escherichia coli isolate 212648 to MIC for extended-spectrum beta-lactamase producing Escherichia coli isolate 212648 in presence of BPL
# Pseudomonas aeruginosa [21] = test: Antibacterial activity against IMP-4 producing Pseudomonas aeruginosa isolate 212886 after 18 hrs by CLSI broth microdilution method; conditions: isolate 212886, 18 h
# Escherichia coli [22] = test: Antibacterial activity against extended-spectrum beta-lactamase producing Escherichia coli isolate 209285 after 18 hrs by CLSI broth microdilution method; conditions: isolate 209285, 18 h
# Escherichia coli [23] = test: Selectivity index, ratio of MIC for against Escherichia coli isolate 210737 to MIC for Escherichia coli isolate 210737 in presence of BPL
# Pseudomonas aeruginosa [24] = test: Antibacterial activity against IMP-4 producing Pseudomonas aeruginosa isolate 208247 after 18 hrs by CLSI broth microdilution method; conditions: isolate 208247, 18 h
# Escherichia coli [25] = test: Antibacterial activity against extended-spectrum beta-lactamase producing Escherichia coli isolate 106342 after 18 hrs in presence of BPL by CLSI broth microdilution method; conditions: isolate 106342, 18 h; outline: as §1
# Pseudomonas aeruginosa [26] = test: Selectivity index, ratio of MIC for against IMP-4 producing Pseudomonas aeruginosa isolate 207272 to MIC for against IMP-4 producing Pseudomonas aeruginosa isolate 207272 in presence of BPL
# Escherichia coli [27] = test: Antibacterial activity against extended-spectrum beta-lactamase producing Escherichia coli isolate 106342 after 18 hrs by CLSI broth microdilution method; conditions: isolate 106342, 18 h
# Klebsiella pneumoniae [28] = test: Antibacterial activity against KPC-2 producing Klebsiella pneumoniae isolate 209735 after 18 hrs by CLSI broth microdilution method; conditions: isolate 209735, 18 h
# Klebsiella pneumoniae [29] = test: Selectivity index, ratio of MIC for against KPC-2 producing Klebsiella pneumoniae isolate 212423 to MIC for against KPC-2 producing Klebsiella pneumoniae isolate 212423 in presence of BPL
# Pseudomonas aeruginosa [30] = test: Selectivity index, ratio of MIC for against IMP-4 producing Pseudomonas aeruginosa isolate 209471 to MIC for against IMP-4 producing Pseudomonas aeruginosa isolate 209471 in presence of BPL
# Pseudomonas aeruginosa [31] = test: Selectivity index, ratio of MIC for against IMP-4 producing Pseudomonas aeruginosa isolate 208247 to MIC for against IMP-4 producing Pseudomonas aeruginosa isolate 208247 in presence of BPL
# Pseudomonas aeruginosa [32] = test: Antibacterial activity against IMP-4 producing Pseudomonas aeruginosa isolate 209321 after 18 hrs by CLSI broth microdilution method; conditions: isolate 209321, 18 h
# Klebsiella pneumoniae [33] = test: Selectivity index, ratio of MIC for against KPC-2 producing Klebsiella pneumoniae isolate 212232 to MIC for against KPC-2 producing Klebsiella pneumoniae isolate 212232 in presence of BPL
# Pseudomonas aeruginosa [34] = test: Antibacterial activity against IMP-4 producing Pseudomonas aeruginosa isolate 207272 after 18 hrs in presence of BPL by CLSI broth microdilution method; conditions: isolate 207272, 18 h; outline: as §1
# Pseudomonas aeruginosa [35] = test: Antibacterial activity against IMP-4 producing Pseudomonas aeruginosa isolate 209471 after 18 hrs by CLSI broth microdilution method; conditions: isolate 209471, 18 h
# Escherichia coli [36] = test: Antibacterial activity against Escherichia coli isolate 210737 after 18 hrs by CLSI broth microdilution method; conditions: isolate 210737, 18 h
# Pseudomonas aeruginosa [37] = test: Antibacterial activity against IMP-4 producing Pseudomonas aeruginosa isolate 212886 after 18 hrs in presence of BPL by CLSI broth microdilution method; conditions: isolate 212886, 18 h; outline: as §1
# Escherichia coli [38] = test: Antibacterial activity against extended-spectrum beta-lactamase producing Escherichia coli isolate 208687 after 18 hrs in presence of BPL by CLSI broth microdilution method; conditions: isolate 208687, 18 h; outline: as §1
# Pseudomonas aeruginosa [39] = test: Antibacterial activity against IMP-4 producing Pseudomonas aeruginosa isolate 207272 after 18 hrs by CLSI broth microdilution method; conditions: isolate 207272, 18 h
# Klebsiella pneumoniae [40] = test: Antibacterial activity against KPC-2 producing Klebsiella pneumoniae isolate 212423 after 18 hrs in presence of BPL by CLSI broth microdilution method; conditions: isolate 212423, 18 h; outline: as §1
# Escherichia coli [41] = test: Selectivity index, ratio of MIC for against extended-spectrum beta-lactamase producing Escherichia coli isolate 106342 to MIC for extended-spectrum beta-lactamase producing Escherichia coli isolate 106342 in presence of BPL
# Klebsiella pneumoniae [42] = test: Antibacterial activity against KPC-2 producing Klebsiella pneumoniae isolate 209632 after 18 hrs in presence of BPL by CLSI broth microdilution method; conditions: isolate 209632, 18 h; outline: as §1
# Escherichia coli [43] = test: Antibacterial activity against extended-spectrum beta-lactamase producing Escherichia coli isolate 212648 after 18 hrs in presence of BPL by CLSI broth microdilution method; conditions: isolate 212648, 18 h; outline: as §1
# Klebsiella pneumoniae [44] = test: Antibacterial activity against KPC-2 producing Klebsiella pneumoniae isolate 209735 after 18 hrs in presence of BPL by CLSI broth microdilution method; conditions: isolate 209735, 18 h; outline: as §1
# Klebsiella pneumoniae [45] = test: Antibacterial activity against KPC-2 producing Klebsiella pneumoniae isolate 209632 after 18 hrs by CLSI broth microdilution method; conditions: isolate 209632, 18 h
structure (smiles),measurement,setting,value
CC(C)C(O/N=C(\C(=O)N[C@@H]1C(=O)N(S(=O)(=O)O)[C@@H]1CSc1nnnn1C)c1csc(N)n1)c1cc(=O)c(O)cn1O (stereo not given in full),Selectivity Index,Klebsiella pneumoniae [1],4
same,MIC,Klebsiella pneumoniae [2],1 µg/mL
same,MIC,Escherichia coli [3],0.125 µg/mL
same,MIC,Escherichia coli [4],0.25 µg/mL
same,MIC,Escherichia coli [5],0.5 µg/mL
same,MIC,Klebsiella pneumoniae [6],0.25 µg/mL
same,MIC,Pseudomonas aeruginosa [7],64 µg/mL
same,MIC,Klebsiella pneumoniae [8],2 µg/mL
same,MIC,Klebsiella pneumoniae [9],0.5 µg/mL
same,Selectivity Index,Escherichia coli [10],4
same,Selectivity Index,Klebsiella pneumoniae [11],1
same,Selectivity Index,Klebsiella pneumoniae [12],2
same,MIC,Escherichia coli [13],0.25 µg/mL
same,MIC,Pseudomonas aeruginosa [14],16 µg/mL
same,Selectivity Index,Pseudomonas aeruginosa [15],>2
same,Selectivity Index,Pseudomonas aeruginosa [16],2
same,Selectivity Index,Escherichia coli [17],2
same,MIC,Klebsiella pneumoniae [18],2 µg/mL
same,MIC,Pseudomonas aeruginosa [19],32 µg/mL
same,Selectivity Index,Escherichia coli [20],2
same,MIC,Pseudomonas aeruginosa [21],> 64 µg/mL
same,MIC,Escherichia coli [22],1 µg/mL
same,Selectivity Index,Escherichia coli [23],2
same,MIC,Pseudomonas aeruginosa [24],32 µg/mL
same,MIC,Escherichia coli [25],0.5 µg/mL
same,Selectivity Index,Pseudomonas aeruginosa [26],2
same,MIC,Escherichia coli [27],1 µg/mL
same,MIC,Klebsiella pneumoniae [28],2 µg/mL
same,Selectivity Index,Klebsiella pneumoniae [29],2
same,Selectivity Index,Pseudomonas aeruginosa [30],1
same,Selectivity Index,Pseudomonas aeruginosa [31],2
same,MIC,Pseudomonas aeruginosa [32],64 µg/mL
same,Selectivity Index,Klebsiella pneumoniae [33],8
same,MIC,Pseudomonas aeruginosa [34],16 µg/mL
same,MIC,Pseudomonas aeruginosa [35],64 µg/mL
same,MIC,Escherichia coli [36],0.5 µg/mL
same,MIC,Pseudomonas aeruginosa [37],32 µg/mL
same,MIC,Escherichia coli [38],0.06 µg/mL
same,MIC,Pseudomonas aeruginosa [39],32 µg/mL
same,MIC,Klebsiella pneumoniae [40],1 µg/mL
same,Selectivity Index,Escherichia coli [41],2
same,MIC,Klebsiella pneumoniae [42],1 µg/mL
same,MIC,Escherichia coli [43],0.25 µg/mL
same,MIC,Klebsiella pneumoniae [44],0.5 µg/mL
same,MIC,Klebsiella pneumoniae [45],1 µg/mL
CC(C)C(O/N=C(\C(=O)N[C@@H]1C(=O)N(S(=O)(=O)O)[C@@H]1COS(=O)(=O)O)c1csc(N)n1)c1cc(=O)c(O)cn1O (stereo not given in full),Selectivity Index,Klebsiella pneumoniae [1],8
same,MIC,Klebsiella pneumoniae [2],1 µg/mL
same,MIC,Escherichia coli [3],8 µg/mL
same,MIC,Escherichia coli [4],2 µg/mL
same,MIC,Escherichia coli [5],8 µg/mL
same,MIC,Klebsiella pneumoniae [6],0.125 µg/mL
same,MIC,Pseudomonas aeruginosa [7],32 µg/mL
same,MIC,Klebsiella pneumoniae [8],2 µg/mL
same,MIC,Klebsiella pneumoniae [9],0.25 µg/mL
same,Selectivity Index,Escherichia coli [10],2
same,Selectivity Index,Klebsiella pneumoniae [11],4
same,Selectivity Index,Klebsiella pneumoniae [12],4
same,MIC,Escherichia coli [13],4 µg/mL
same,MIC,Pseudomonas aeruginosa [14],32 µg/mL
same,Selectivity Index,Pseudomonas aeruginosa [15],>2
same,Selectivity Index,Pseudomonas aeruginosa [16],1
same,Selectivity Index,Escherichia coli [17],4
same,MIC,Klebsiella pneumoniae [18],2 µg/mL
same,MIC,Pseudomonas aeruginosa [19],32 µg/mL
same,Selectivity Index,Escherichia coli [20],4
same,MIC,Pseudomonas aeruginosa [21],> 64 µg/mL
same,MIC,Escherichia coli [22],8 µg/mL
same,Selectivity Index,Escherichia coli [23],1
same,MIC,Pseudomonas aeruginosa [24],32 µg/mL
same,MIC,Escherichia coli [25],4 µg/mL
same,Selectivity Index,Pseudomonas aeruginosa [26],1
same,MIC,Escherichia coli [27],8 µg/mL
same,MIC,Klebsiella pneumoniae [28],2 µg/mL
same,Selectivity Index,Klebsiella pneumoniae [29],4
same,Selectivity Index,Pseudomonas aeruginosa [30],1
same,Selectivity Index,Pseudomonas aeruginosa [31],1
same,MIC,Pseudomonas aeruginosa [32],32 µg/mL
same,Selectivity Index,Klebsiella pneumoniae [33],16
same,MIC,Pseudomonas aeruginosa [34],32 µg/mL
same,MIC,Pseudomonas aeruginosa [35],32 µg/mL
same,MIC,Escherichia coli [36],2 µg/mL
same,MIC,Pseudomonas aeruginosa [37],32 µg/mL
same,MIC,Escherichia coli [38],2 µg/mL
same,MIC,Pseudomonas aeruginosa [39],32 µg/mL
same,MIC,Klebsiella pneumoniae [40],0.5 µg/mL
same,Selectivity Index,Escherichia coli [41],2
same,MIC,Klebsiella pneumoniae [42],0.125 µg/mL
same,MIC,Escherichia coli [43],2 µg/mL
same,MIC,Klebsiella pneumoniae [44],0.25 µg/mL
same,MIC,Klebsiella pneumoniae [45],0.5 µg/mL
